Bioassay records deposited in PubChem BioAssay by several laboratories.
G6PDH counter – inhibits Leuconostoc G6PDH, flagging false hits in G6PDH-based assays. Purified L. mesenteroides G6PDH, diaphorase/resazurin coupled fluorescence, 45 min. inhibition, % at 5 µM. hit rate 0.12% among 200,000
DTT redox prof – compounds producing H2O2 with reducing agent – biochemical, NIH compound library profiling, artefact control for MLSCN library redox annotation, primary screen; DTT-dependent redox cycling H2O2, phenol red/HRP absorbance; 100% = 100 µM peroxide control, 0% = buffer; activation, % at 10 µM; hit rate 0.03% among 200,000; AID 878;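 active = activation of at least 50% relative to the plate's high and low controls in the primary single-dose screen; inactive = activation below 50%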;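 also: compound incubated with DTT at 0.8 mM final as the reducing agent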
Diaph inh CS – inhibits diaphorase or chemically oxidizes, flagging diaphorase assay artifacts; diaphorase resazurin-to-resorufin fluorescence, NADH, 16 min; bacterial (C. kluyveri) enzyme, not human; inhibition, % at 20 µM; hit rate 0.69% among 190,000;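 active = primary screen inhibition at 20 µM above a set limit, cut at about 50% in these data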;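 also: plate controls were DMSO with full reaction for no effect and wells lacking NADH for full effect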
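System: Diaphorase enzyme from Clostridium kluyveri | Amount: Enzyme working solution with 0.14 U/mL diaphorase | Benchmarks: No-NADH positive control and DMSO neutral control | Signal: Fluorescence of resorufin formed from resazurin, Ex 544/Em 590 nm | Schedule: 16-min room-temperature incubation before reading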
PfGluPho inh – PfG6PD (Plasmodium falciparum) enzyme inhibition. PfGluPho enzyme, NADPH resazurin-diaphorase fluorescence. inhibition, % at 20 µM. hit rate 0.78% among 350,000. AID 504690;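 active = inhibition reaching at least a set limit at 20 µM in the primary screen, cut at about 59% in these data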;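 also: 0% = DMSO wells with substrate and 100% = DMSO wells lacking glucose-6-phosphate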
Diaphorase act – counter-screen for diaphorase-based assays: diaphorase activators and chemical reducers. Diaphorase/resazurin coupled assay, resorufin fluorescence, 16 min; hits give high values; 1 = vehicle wells, 0 = NADH-free wells. activation factor at 20 µM. hit rate 0.005% among 190,000;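 active = diaphorase activity raised at least twofold by the compound at 20 µM; inactive = activation factor below 2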
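Material: Purified diaphorase enzyme from Clostridium kluyveri | Buffer or medium: 50 mM HEPES pH 7.4 with 4.542 mM MgCl2, 0.005% Tween 20 | Times: 16 min enzyme reaction, ambient temperature | Signal: Red resorufin fluorescence at 544/590 nm excitation/emission | Measure: Increased resorufin signal from activators or reducing compounds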
L major viab – Leishmania major promastigote growth inhibition. hit rate 9% among 200,000. Leishmania major promastigotes, resazurin fluorescence viability. inhibition, % at 10 µM;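 also: promastigotes grown with compound for 44 hours at 28 °C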
Active calls of the source: *; x = no result given. Only a selection was taken, and hits are over-represented in it overall. Rule as the data show it, unless noted: active = inhibition above about 50%; inactive = the rest.

SMILES | G6PDH counter | DTT redox prof | Diaph inh CS | PfGluPho inh | Diaphorase act | L major viab
CN1CCN(c2cc3c(c4c2[nH]c2ccccc24)C(=O)CC(C)(C)C3)CC1 | 3 | -1 | 24 | 26 | 0.8 | 95*
COc1ccc(CNC(=O)Nc2ccc3c(c2)N(C)C(=O)CS3)cc1 | 0 | 0 | -6 | -5 | 1.1 | 12
CC1CCC2(CC1)NC(=S)N(c1ccccc1)N2 (stereo not given) | 6 | 0 | -2 | 22 | 1 | 79*
CCOC(=O)N1CCC(=NNS(=O)(=O)c2cccc([N+](=O)[O-])c2)CC1 | 6 | -2 | -2 | 17 | 1 | -7
CCOC(=O)c1sc(Nc2nc(C)cc(OC)n2)nc1C | 11 | -1 | 2 | -8 | 1 | 56*
CC(Cc1cccs1)NC(=S)Nc1ccc(Cl)c(Cl)c1 (stereo not given) | -7 | -1 | 22 | 16 | 0.8 | 71*
Cc1ccc(C(CC(=O)N2CCNCC2)c2ccccc2)c(O)c1C (stereo not given) | x | x | x | -6 | x | x
COC(=O)c1cnn(-c2ccc(C)c(C)c2)c1-n1cccc1 | 4 | -1 | 13 | -4 | 0.9 | 65*
Cc1ccc(-n2c3c(cc(C(=O)NCc4ccco4)c2=O)C(=O)CC(C)(C)C3)cc1 | 13 | -1 | 18 | 0 | 0.8 | 51*
CC(=O)Nc1ccc(NC(=O)c2cccc3c2-c2ccccc2C3=O)cc1 | 6 | 0 | -1 | 11 | 1 | 78*
CC(NC(=O)C(C)N1C(=O)c2ccccc2C1=O)c1ccccc1 (stereo not given) | x | x | x | -12 | x | x
COc1ccc(S(=O)(=O)Nc2ccccc2-c2nnn(CC(=O)Nc3ccccc3OC)n2)cc1 | 3 | 0 | 12 | 16 | 0.9 | 98*
Cc1ccc(Nc2nc(OC(C(F)(F)F)C(F)(F)F)nc(N3CCOCC3)n2)cc1 | 3 | 0 | 13 | 13 | 0.9 | 33
CCCCCCn1c(SCC(=O)OC)nc2c1c(=O)[nH]c(=O)n2C | -10 | 0 | 15 | 78* | 0.9 | -8
N#Cc1cccc(NC(=O)CC2CCCC2)c1 | x | x | x | 4 | x | x
COc1ccc(NC(=O)C2CCN(S(=O)(=O)c3ccc4c(c3)CC(C)N4C(C)=O)CC2)c(OC)c1 (stereo not given) | x | x | x | -3 | x | x
CC(=O)N1CCc2cc(Br)cc(S(=O)(=O)NCCCN3CCCC(C)C3)c21 (stereo not given) | -10 | 3 | 16 | -11 | 0.8 | 100*
CCC(C(=O)OCC(=O)N(CCOC)c1c(N)n(Cc2ccccc2)c(=O)[nH]c1=O)c1ccccc1 (stereo not given) | x | x | x | 29 | x | x
Oc1ccc2ccccc2c1/C=N/c1nccs1 | 49 | 2 | 31 | 21 | 0.7 | -4
C#CCOCCOCCOCCNc1nc(N2CCN(C(=O)[C@H](CCCCN)n3cc(CCCC)nn3)CC2)nc(N2CCN(C(=O)[C@H](CCCCN)n3cc(CCC(=O)O)nn3)CC2)n1 | x | x | x | 5 | x | x
CNc1nc(-c2c(C)n(C)c3ccc(OC)cc23)cs1 | x | x | x | 1 | x | x
Cc1noc(C)c1S(=O)(=O)Nc1ccc(C(=O)N2CCCCC2)cc1 | 8 | 0 | 5 | -19 | 0.9 | -5
CCC(C(=O)NC1CCCCC1)N(Cc1cccs1)C(=O)CCC(=O)Nc1cc(C)on1 (stereo not given) | x | x | x | 7 | x | x
CN1C/C(=C\c2ccc(N3CCOCC3)cc2)C(=O)/C(=C/c2ccc(N3CCOCC3)cc2)C1 | 14 | 0 | -11 | 7 | 1.1 | 100*
COc1ccc(NC(=O)CN(C)C(=O)CCCSc2nc3ccccc3[nH]2)cc1 | x | x | x | 1 | x | x
CNC(=O)N(C1=NCC(C)(C)S1)c1ccc(F)c(Cl)c1 | -3 | -4 | 23 | -19 | 0.8 | 6
C#CCNC(=O)C1=C[C@@H](C2CCCCC2)C[C@@H](OCc2ccc(CO)cc2)O1 | 7 | -1 | 20 | -3 | 0.8 | 96*
O=C(NCc1cccnc1)c1cc(Sc2cccc(Cl)c2)nc2ccccc12 | -20 | 0 | 9 | 20 | 0.9 | 68*
FC(F)(F)c1cccc(N2CCN(CC3CC4C=CC3C4)CC2)c1 (stereo not given) | 12 | 2 | 3 | 14 | 1 | 82*
CN1CCN(CC(O)COc2ccc(Cl)cc2)CC1 (stereo not given) | 1 | 0 | 2 | -13 | 1 | 86*
